The values below come from ChEMBL document CHEMBL1811868, “Structure-activity relationship of 2-hydroxy-2-aryl-2,3-dihydro-imidazo[1,2-a]pyrimidinium salts and 2N-substituted 4(5)-aryl-2-amino-1H-imidazoles as inhibitors of biofilm formation by Salmonella Typhimurium and Pseudomonas aeruginosa” (Bioorg Med Chem, 2011).

Activity calls are given as the source filed them. The rule behind the calls is not given here.

For assay [1], the system named is Salmonella typhimurium. Put plainly: Antimicrobial activity against Salmonella Typhimurium ATCC 14028 assessed as inhibition of planktonic cell growth at IC50 after 24 hrs by […]. It is filed as functional, organism-based. The settings on record: Salmonella enterica subsp. enterica serovar Typhimurium. The essentials: (§1)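 Planktonic growth was followed by Bioscreen growth curves, not by crystal violet. Overnight cultures were diluted 1:200 in TSB 1/20 and received compound serially diluted in DMSO or EtOH, in triplicate, with solvent controls. Plates were shaken at 25 °C for at least 24 h, reading A600 every 15 min.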

The subject of assay [2] is Pseudomonas aeruginosa. Put plainly: Antimicrobial activity against Pseudomonas aeruginosa PA14 assessed as inhibition of biofilm formation after 24 hrs by spectrophotometry. The class given is functional, organism-based. The settings on record: PA14, 24 h. The essentials: (§2)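 Static peg-lid biofilm prevention assay. Twofold serial dilutions in TSB diluted 1/20, 2–3 repeats per compound. Overnight S. Typhimurium ATCC14028 (LB-grown) or P. aeruginosa PA14 (TSB-grown) cultures were diluted 1:100, giving ~10^6 cells/well, then incubated 24 h at 25 °C without shaking. Pegs were PBS-washed, stained 30 min with 0.1% crystal violet, extracted with 30% acetic acid and read at OD570. IC50 was fitted from the concentration gradient.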

Assay [3] concerns Salmonella typhimurium. Put plainly: Antimicrobial activity against Salmonella Typhimurium ATCC 14028 assessed as inhibition of biofilm formation after 24 hrs by spectrophotometry. It is filed as functional, organism-based, Salmonella enterica subsp. enterica serovar Typhimurium. The settings on record: for IC50: Salmonella enterica, ATCC 14028, 24 h. The method, boiled down: as §2

Assay [4] concerns Pseudomonas aeruginosa. The assay is described as follows: Antimicrobial activity against Pseudomonas aeruginosa PA14 assessed as inhibition of planktonic cell growth at IC50 after 24 hrs by […]. It is filed as functional, organism-based. The essentials: as §1

Turning to `O=[N+]([O-])c1ccc([C@]2(O)C[n+]3cccnc3N2C2CCCCCCCCCCC2)cc1`, the “growth inhibition (GI)” value with Salmonella typhimurium [1] and in the assay on Pseudomonas aeruginosa [4] was “Active” each time. The IC50 was 5.4 µM in the assay with Pseudomonas aeruginosa [2] and less than 6.3 µM in the assay on Salmonella typhimurium [3].

With `CCCCCCCCCCN1c2nccc[n+]2C[C@@]1(O)c1ccc([N+](=O)[O-])cc1`, the “growth inhibition (GI)” value with Salmonella typhimurium [1] and in the assay with Pseudomonas aeruginosa [4] was “Active” throughout. In addition, the concentration for half-maximal inhibition (IC50) with Pseudomonas aeruginosa [2] amounted to 22.3 µM; with Salmonella typhimurium [3], 9.9 µM.

`CCCCCCCCCCN1c2nccc[n+]2C[C@@]1(O)c1ccc(Cl)cc1`: the “growth inhibition (GI)” value in the assay with Salmonella typhimurium [1] and in the assay on Pseudomonas aeruginosa [4] was “Active” each time. In addition, the half-inhibitory concentration (IC50) is 83.3 µM in the assay with Pseudomonas aeruginosa [2] and 51.3 µM in the assay on Salmonella typhimurium [3].

For `CCCCCCCCCCN1c2nccc[n+]2C[C@@]1(O)c1ccc(OC)cc1`, the “growth inhibition (GI)” value in the assay with Salmonella typhimurium [1] was “Active”. The IC50 in the assay with Salmonella typhimurium [3] was determined as 18.6 µM.

In the case of `CCCCCCCCN1c2nccc[n+]2C[C@@]1(O)c1ccccc1`, the “growth inhibition (GI)” value with Salmonella typhimurium [1] and in the assay with Pseudomonas aeruginosa [4] was “Active” each time. The IC50 was 14.4 µM in the assay on Pseudomonas aeruginosa [2] and 9.8 µM with Salmonella typhimurium [3].

Regarding `CCCCCCN1c2nccc[n+]2C[C@@]1(O)c1ccc([N+](=O)[O-])cc1`, the “growth inhibition (GI)” value in the assay on Salmonella typhimurium [1] and in the assay on Pseudomonas aeruginosa [4] was “Active” each time. Further, the IC50 in the assay on Pseudomonas aeruginosa [2] was 12.4 µM; in the assay with Salmonella typhimurium [3], 54.7 µM.

As for `CCCCCCCCN1c2nccc[n+]2C[C@@]1(O)c1ccc(Cl)cc1`, the “growth inhibition (GI)” value with Salmonella typhimurium [1] and in the assay with Pseudomonas aeruginosa [4] was “Active” throughout. Further, the IC50 is 15.7 µM with Pseudomonas aeruginosa [2] and 7 µM in the assay on Salmonella typhimurium [3].

In the case of `CCCCCCCCCN1c2nccc[n+]2C[C@@]1(O)c1ccc(Cl)cc1`, the “growth inhibition (GI)” value in the assay on Salmonella typhimurium [1] and in the assay with Pseudomonas aeruginosa [4] was “Active” throughout. In addition, the IC50 is 20.2 µM in the assay with Pseudomonas aeruginosa [2] and 18.3 µM in the assay with Salmonella typhimurium [3].

As for `O[C@@]1(c2ccc3c(c2)OCO3)C[n+]2cccnc2N1Cc1ccc2c(c1)OCO2`, the “growth inhibition (GI)” value in the assay with Salmonella typhimurium [1] is “inactive”. The half-maximal inhibitory concentration (IC50) in the assay on Salmonella typhimurium [3] was 53.7 µM.

As for `CCCCCCCCCN1c2nccc[n+]2C[C@@]1(O)c1ccccc1`, the “growth inhibition (GI)” value in the assay with Salmonella typhimurium [1] and with Pseudomonas aeruginosa [4] was “Active” throughout. For the same molecule, the IC50 in the assay with Pseudomonas aeruginosa [2] was determined as 26.8 µM; in the assay on Salmonella typhimurium [3], 8.3 µM.

`O[C@@]1(c2ccc(Cl)cc2)C[n+]2cccnc2N1C1CCCCCCCCCCC1`: the “growth inhibition (GI)” value with Salmonella typhimurium [1] and with Pseudomonas aeruginosa [4] was “Active” in each case. Besides, the half-inhibitory concentration (IC50) in the assay with Pseudomonas aeruginosa [2] is 6.8 µM; with Salmonella typhimurium [3], 5.6 µM.

On to `CCCCCNc1ncc(-c2ccc(Cl)cc2)[nH]1`, for which the 50% inhibitory concentration (IC50) in the assay with Pseudomonas aeruginosa [2] is 6.3 µM; in the assay with Salmonella typhimurium [3] it was more than 400 µM.

In the case of `CCCCCCCCNc1ncc(-c2ccc(F)cc2)[nH]1`, the half-inhibitory concentration (IC50) in the assay on Pseudomonas aeruginosa [2] is 3.1 µM; in the assay with Salmonella typhimurium [3] it was more than 400 µM.

As to `CCCCCCCN1c2nccc[n+]2C[C@@]1(O)c1ccc(Cl)cc1`, the IC50 in the assay on Pseudomonas aeruginosa [2] came out at 36.9 µM; with Salmonella typhimurium [3] it was 6.7 µM.

Take `CCCCCCCCCCN1c2nccc[n+]2C[C@@]1(O)c1ccccc1`: the “growth inhibition (GI)” value in the assay with Salmonella typhimurium [1] and in the assay with Pseudomonas aeruginosa [4] was “Active” in each case. For the same molecule, the concentration for half-maximal inhibition (IC50) amounted to 29.9 µM in the assay on Pseudomonas aeruginosa [2] and 15 µM with Salmonella typhimurium [3].

As for `COc1cccc(CNc2ncc(-c3ccc(-c4ccc(-c5ccccc5)cc4)cc3)[nH]2)c1`, the concentration for half-maximal inhibition (IC50) with Pseudomonas aeruginosa [2] and with Salmonella typhimurium [3] was more than 800 µM in each case.

For the molecule `CC(C)N1c2nccc[n+]2C[C@@]1(O)c1ccccc1`, the IC50 in the assay with Pseudomonas aeruginosa [2] was more than 400 µM; in the assay with Salmonella typhimurium [3] it was 540 µM.

Turning to `CCCCCCCCCCCCCCN1c2nccc[n+]2C[C@@]1(O)c1ccc(Cl)cc1`, the half-inhibitory concentration (IC50) with Pseudomonas aeruginosa [2] and with Salmonella typhimurium [3] was more than 800 µM throughout.

Consider `COc1cccc(CNc2ncc(-c3ccc(Cl)c(Cl)c3)[nH]2)c1`, for which the IC50 with Pseudomonas aeruginosa [2] and in the assay with Salmonella typhimurium [3] was more than 800 µM each time.

On to `CN1c2nccc[n+]2C[C@@]1(O)c1ccccc1`, for which the results for the half-inhibitory concentration (IC50) with Pseudomonas aeruginosa [2] and in the assay on Salmonella typhimurium [3] were more than 400 µM and more than 800 µM, respectively.

On to `CC(C)N1c2nccc[n+]2C[C@@]1(O)c1ccc([N+](=O)[O-])cc1`, for which the IC50 was found to be 192 µM in the assay on Pseudomonas aeruginosa [2] and 466 µM with Salmonella typhimurium [3].

With `CCCCN1c2nccc[n+]2C[C@@]1(O)c1ccccc1`, the IC50 in the assay with Pseudomonas aeruginosa [2] is more than 400 µM; with Salmonella typhimurium [3], 410 µM.

For the molecule `CCCCCCCCNc1ncc(-c2cccc3ccccc23)[nH]1`, the 50% inhibitory concentration (IC50) in the assay on Pseudomonas aeruginosa [2] was more than 800 µM; in the assay on Salmonella typhimurium [3] it was 238 µM. For the same molecule, in the assay on Salmonella typhimurium [3], the “inhibition (INH)” value was determined as 50%.

`O[C@@]1(c2ccccc2)C[n+]2cccnc2N1C1CCCCCC1`: the “growth inhibition (GI)” value in the assay on Salmonella typhimurium [1] and in the assay on Pseudomonas aeruginosa [4] was “inactive” in each case. The figures for the 50% inhibitory concentration (IC50) in the assay on Pseudomonas aeruginosa [2] and in the assay with Salmonella typhimurium [3] were 191 µM and 84.2 µM, respectively.

On to `CN1c2nccc[n+]2C[C@@]1(O)c1ccc(Cl)cc1`, for which the IC50 in the assay with Pseudomonas aeruginosa [2] amounted to 170 µM; with Salmonella typhimurium [3], 225 µM.

On to `O[C@@]1(c2ccc(Cl)cc2)C[n+]2cccnc2N1C1CCCCCCC1`, for which the “growth inhibition (GI)” value with Salmonella typhimurium [1] and with Pseudomonas aeruginosa [4] was “Active” throughout. For the same molecule, the results for the IC50 in the assay on Pseudomonas aeruginosa [2] and in the assay on Salmonella typhimurium [3] were 22.7 µM and 12.6 µM, respectively.

Take `CCCCCCCCN1c2nccc[n+]2C[C@@]1(O)c1ccc(S(C)(=O)=O)cc1`: the concentration for half-maximal inhibition (IC50) in the assay with Pseudomonas aeruginosa [2] was 99.9 µM; with Salmonella typhimurium [3], 60.3 µM.

On to `O[C@@]1(c2ccccc2)C[n+]2cccnc2N1C1CCC1`, for which the half-maximal inhibitory concentration (IC50) in the assay on Pseudomonas aeruginosa [2] is more than 400 µM; in the assay with Salmonella typhimurium [3] it was 493 µM.

`CC(C)CN1c2nccc[n+]2C[C@@]1(O)c1ccc([N+](=O)[O-])cc1`: the results for the 50% inhibitory concentration (IC50) with Pseudomonas aeruginosa [2] and in the assay with Salmonella typhimurium [3] were 192 µM and 322 µM, respectively.

`CCCCCCCCCCCCCN1c2nccc[n+]2C[C@@]1(O)c1ccc(Cl)cc1`: the 50% inhibitory concentration (IC50) in the assay on Pseudomonas aeruginosa [2] was more than 800 µM; with Salmonella typhimurium [3], 316 µM.

With `CCCCCCCCNc1ncc(-c2ccc(OC)cc2)[nH]1`, the IC50 with Pseudomonas aeruginosa [2] is more than 800 µM. Besides, in the assay with Salmonella typhimurium [3], the “inhibition (INH)” value is 50% and the IC50 came to 400 µM.

With `CC(C)CN1c2nccc[n+]2C[C@@]1(O)c1ccccc1`, the results for the IC50 in the assay with Pseudomonas aeruginosa [2] and with Salmonella typhimurium [3] were 289 µM and 131 µM, respectively.

Regarding `CN1c2nccc[n+]2C[C@@]1(O)c1ccc([N+](=O)[O-])cc1`, the 50% inhibitory concentration (IC50) in the assay with Pseudomonas aeruginosa [2] is more than 400 µM; in the assay on Salmonella typhimurium [3] it was 698 µM.

On to `CC(C)(C)N1c2nccc[n+]2C[C@@]1(O)c1ccc([N+](=O)[O-])cc1`, for which the figures for the IC50 in the assay on Pseudomonas aeruginosa [2] and in the assay with Salmonella typhimurium [3] were 41.5 µM and 211 µM, respectively.

For `O[C@@]1(c2ccc(Cl)cc2)C[n+]2cccnc2N1C1CCC1`, the IC50 in the assay on Pseudomonas aeruginosa [2] stood at 372 µM; with Salmonella typhimurium [3], 121 µM.

As to `CCCCN1c2nccc[n+]2C[C@@]1(O)c1ccc([N+](=O)[O-])cc1`, the 50% inhibitory concentration (IC50) with Pseudomonas aeruginosa [2] stood at 145 µM; with Salmonella typhimurium [3], 293 µM.

As for `CCCCCN1c2nccc[n+]2C[C@@]1(O)c1ccccc1`, the half-inhibitory concentration (IC50) amounted to 565 µM in the assay with Pseudomonas aeruginosa [2] and 278 µM in the assay with Salmonella typhimurium [3].

Take `CCCCCCN1c2nccc[n+]2C[C@@]1(O)c1ccc(Cl)cc1`: the values for the IC50 with Pseudomonas aeruginosa [2] and in the assay with Salmonella typhimurium [3] were 79.8 µM and 13.7 µM, respectively.

On to `CCCCCCN1c2nccc[n+]2C[C@@]1(O)c1ccccc1`, for which the IC50 was found to be 406 µM with Pseudomonas aeruginosa [2] and 102 µM in the assay with Salmonella typhimurium [3].

On to `O=[N+]([O-])c1ccc([C@]2(O)C[n+]3cccnc3N2C2CC2)cc1`, for which the IC50 turned out to be 20.4 µM in the assay on Pseudomonas aeruginosa [2] and 125 µM with Salmonella typhimurium [3].

In the case of `Fc1ccc(-c2cnc(NCc3ccc4c(c3)OCO4)[nH]2)cc1`, the “growth inhibition (GI)” value with Salmonella typhimurium [1] is “inactive”. Moreover, the IC50 worked out at 456 µM in the assay on Pseudomonas aeruginosa [2] and 66.6 µM with Salmonella typhimurium [3].

Regarding `CCCCCCCCNc1ncc(-c2ccc(Br)cc2)[nH]1`, the IC50 in the assay on Pseudomonas aeruginosa [2] was more than 800 µM; with Salmonella typhimurium [3], 1.9 µM.

The IC50 is the concentration that gives 50% inhibition.
